# Activity calls are given as the source filed them. The rule behind the calls is not given here.
# Tests used:
# A549 [1] = test: Antiproliferative activity against human A549 cells after 3 days by SRB assay; assay type: functional, cell-based; settings: A549, 72 h
# Outline: (§1)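 Cells seeded at 5 × 10^4 cells/mL and exposed to a range of concentrations for 3 days. Fixed with 10% TCA, then SRB stain read. Growth expressed as % of solvent-treated control. IC50 obtained by nonlinear regression of percent survival versus concentration.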
# SK-MES-1 = test: Antiproliferative activity against human SK-MES cells after 3 days by SRB assay; assay type: functional, cell-based; settings: SK-MES-1, 72 h; outline: as §1
# [2] = Antiproliferative activity against human H1299 cells after 3 days by SRB assay; assay type: functional, cell-based; settings: NCI-H1299, 72 h; outline: as §1
# NCI-H358 = test: Antiproliferative activity against human NCI-H358 cells after 3 days by SRB assay; assay type: functional, cell-based; settings: NCI-H358, 72 h; outline: as §1
# NCI-H292 = test: Antiproliferative activity against gefitinib resistant human NCI-H292 cells after 3 days by SRB assay; assay type: functional, cell-based; settings: NCI-H292, 72 h
# T47D = test: Antiproliferative activity against human T47D cells after 3 days by SRB assay; assay type: functional, cell-based; settings: 72 h; outline: as §1
# A549 [3] = test: Antiproliferative activity against human A549 cells assessed as growth inhibition incubated for 24 hrs measured 24 hrs after compound washout by SRB assay; assay type: functional, cell-based
# Outline: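 A549 cells exposed to a range of concentrations for 24 h, washed with PBS and kept in drug-free medium for 24 h. Compared with continuous 24 h and 48 h exposure. Viability read by SRB. Means ± SE of triplicate tests.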
# A549 [4] = test: Antiproliferative activity against human A549 cells assessed as reduction in colonies after treatment for 24 hrs measured after 14 days using Giemsa staining; assay type: functional, cell-based
# Outline: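 A549 plated at 100 cells per 35 mm dish. After 24 h, medium with compound added for 24 h, then PBS wash and 14 days' growth in drug-free medium. Colonies methanol-fixed, Giemsa-stained, counted, and expressed as % of DMSO-treated control.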
# A549 [5] = test: Cell cycle arrest in human A549 cells assessed as accumulation at Sub-G1 phase at 5 nM after 24 hrs by propidium iodide staining-based flow cytometric analysis (reference value: 0.2 %); assay type: functional
# A549 [6] = test: Cell cycle arrest in human A549 cells assessed as accumulation at G0/G1 phase at 5 nM after 24 hrs by propidium iodide staining-based flow cytometric analysis (reference value: 49.6 %); assay type: functional
# A549 [7] = test: Cell cycle arrest in human A549 cells assessed as accumulation at G2/M phase at 5 nM after 24 hrs by propidium iodide staining-based flow cytometric analysis (reference value: 18.9 %); assay type: functional
# A549 [8] = test: Cell cycle arrest in human A549 cells assessed as accumulation at Sub-G1 phase at 5 nM after 48 hrs by propidium iodide staining-based flow cytometric analysis (reference value: 0.2 %); assay type: functional
# A549 [9] = test: Cell cycle arrest in human A549 cells assessed as accumulation at G0/G1 phase at 5 nM after 48 hrs by propidium iodide staining-based flow cytometric analysis (reference value: 49.6 %); assay type: functional
# A549 [10] = test: Cell cycle arrest in human A549 cells assessed as accumulation at S phase at 20 nM after 48 hrs by propidium iodide staining-based flow cytometric analysis (reference value: 31.6 %); assay type: functional
# A549 [11] = test: Downregulation of CDK2 expression in human A549 cells at G1 phase at 5 to 100 nM after 24 to 48 hrs by Western blot analysis; assay type: functional, cell-based
# Outline: (§2)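 A549 cells treated with a range of concentrations for 24 or 48 h. Lysates run on 6–15% SDS-PAGE and blotted to PVDF, blocked in 5% milk/PBST. Primary antibodies overnight at 4 °C, secondary 2 h at room temperature, ECL detection. Representative of three independent experiments.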
# A549 [12] = test: Downregulation of cyclin A expression in human A549 cells at G1 phase at 5 to 100 nM after 24 to 48 hrs by Western blot analysis; assay type: functional, cell-based; outline: as §2
# A549 [13] = test: Downregulation of c-myc expression in human A549 cells at G1 phase at 5 to 100 nM after 24 to 48 hrs by Western blot analysis; assay type: functional, cell-based; outline: as §2
# A549 [14] = test: Downregulation of phosphorylated Rb expression in human A549 cells at G1 phase at 5 to 100 nM after 24 to 48 hrs by Western blot analysis; assay type: functional, cell-based; outline: as §2
# A549 [15] = test: Downregulation of cyclin B1 expression in human A549 cells at G2/M phase at 5 to 100 nM after 24 to 48 hrs by Western blot analysis; assay type: functional, cell-based; outline: as §2
# A549 [16] = test: Inhibition of Akt-signaling in human A549 cells at 5 to 40 nM after 24 hrs by Western blot analysis; assay type: cell-based
# Outline: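 A549 cells exposed for 24 or 48 h to a range of concentrations. Akt/mTOR pathway proteins in lysates assessed by Western blot (SDS-PAGE, PVDF, ECL detection).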
# [17] = biological target: Signal transducer and activator of transcription 3 (Homo sapiens) (UniProt P40763); test: Inhibition of STAT3 phosphorylation in human A549 cells after 24 hrs by Western blot analysis; assay type: cell-based
# Outline: (§3)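 A549 cells (RPMI 1640, 10% FBS, 37 °C, 5% CO2) exposed to the compound at various concentrations for 24 or 48 h. Lysates run on 6–15% SDS-PAGE, transferred to PVDF, probed with primary antibodies overnight at 4 °C, and detected by ECL. Blots shown are representative of three independent experiments.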
# [18] = biological target: Serine/threonine-protein kinase mTOR (Homo sapiens) (UniProt P42345); test: Inhibition of MTOR-mediated p70S6K activation in human A549 cells at 20 nM after 24 to 48 hrs by Western blot analysis; assay type: cell-based; outline: as §3
# [19] = biological target: Serine/threonine-protein kinase mTOR (Homo sapiens) (UniProt P42345); test: Inhibition of MTOR-mediated 4EBP1 phosphorylation in human A549 cells at 20 nM after 24 to 48 hrs by Western blot analysis; assay type: cell-based; outline: as §3
# [20] = biological target: Epidermal growth factor receptor (Homo sapiens) (UniProt P00533); test: Inhibition of EGFR-mediated ERK1/2 phosphorylation in EGF-stimulated human A549 cells pretreated at 5 to 100 nM by Western blot analysis; assay type: cell-based
# [21] = biological target: Hepatocyte growth factor receptor (Homo sapiens) (UniProt P08581); test: Inhibition of c-Met-mediated ERK1/2 phosphorylation in HGF-stimulated human A549 cells pretreated at 5 to 100 nM by Western blot analysis; assay type: cell-based
# Outline: (§4)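 A549 cells pretreated for 2 h with the compound at 5, 20 or 100 nM, then stimulated with HGF (50 ng/mL) for 10 min. c-Met and its downstream signalling proteins read by Western blot (SDS-PAGE, PVDF transfer, ECL detection).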
# [22] = biological target: Hepatocyte growth factor receptor (Homo sapiens) (UniProt P08581); test: Inhibition of c-Met-mediated 4EBP1 phosphorylation in HGF-stimulated human A549 cells pretreated at 5 to 100 nM by Western blot analysis; assay type: cell-based; outline: as §4
# Mus musculus = test: Toxicity in BALB/c mouse xenografted with human A549 cells in assessed as body weight at 0.5 mg/kg, po once daily for 14 days measured for 27 days relative to control; assay type: organism-based; set-up: dose 0.5 mg/kg, route oral; settings: in vivo, 648 h
# Outline: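 Female nu/nu mice were injected sc in the right flank with 3 × 10^6 A549 cells. At about 100 mm3 tumour volume, mice were randomised into groups of five. Compound was given orally at 0.2 or 0.5 mg/kg once daily for 14 days in ethanol/Tween 80/H2O (1:1:98). Body weight and overt toxicity were monitored against vehicle controls.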
# Sequence of Hepatocyte growth factor receptor (Homo sapiens) (P08581 whole entry): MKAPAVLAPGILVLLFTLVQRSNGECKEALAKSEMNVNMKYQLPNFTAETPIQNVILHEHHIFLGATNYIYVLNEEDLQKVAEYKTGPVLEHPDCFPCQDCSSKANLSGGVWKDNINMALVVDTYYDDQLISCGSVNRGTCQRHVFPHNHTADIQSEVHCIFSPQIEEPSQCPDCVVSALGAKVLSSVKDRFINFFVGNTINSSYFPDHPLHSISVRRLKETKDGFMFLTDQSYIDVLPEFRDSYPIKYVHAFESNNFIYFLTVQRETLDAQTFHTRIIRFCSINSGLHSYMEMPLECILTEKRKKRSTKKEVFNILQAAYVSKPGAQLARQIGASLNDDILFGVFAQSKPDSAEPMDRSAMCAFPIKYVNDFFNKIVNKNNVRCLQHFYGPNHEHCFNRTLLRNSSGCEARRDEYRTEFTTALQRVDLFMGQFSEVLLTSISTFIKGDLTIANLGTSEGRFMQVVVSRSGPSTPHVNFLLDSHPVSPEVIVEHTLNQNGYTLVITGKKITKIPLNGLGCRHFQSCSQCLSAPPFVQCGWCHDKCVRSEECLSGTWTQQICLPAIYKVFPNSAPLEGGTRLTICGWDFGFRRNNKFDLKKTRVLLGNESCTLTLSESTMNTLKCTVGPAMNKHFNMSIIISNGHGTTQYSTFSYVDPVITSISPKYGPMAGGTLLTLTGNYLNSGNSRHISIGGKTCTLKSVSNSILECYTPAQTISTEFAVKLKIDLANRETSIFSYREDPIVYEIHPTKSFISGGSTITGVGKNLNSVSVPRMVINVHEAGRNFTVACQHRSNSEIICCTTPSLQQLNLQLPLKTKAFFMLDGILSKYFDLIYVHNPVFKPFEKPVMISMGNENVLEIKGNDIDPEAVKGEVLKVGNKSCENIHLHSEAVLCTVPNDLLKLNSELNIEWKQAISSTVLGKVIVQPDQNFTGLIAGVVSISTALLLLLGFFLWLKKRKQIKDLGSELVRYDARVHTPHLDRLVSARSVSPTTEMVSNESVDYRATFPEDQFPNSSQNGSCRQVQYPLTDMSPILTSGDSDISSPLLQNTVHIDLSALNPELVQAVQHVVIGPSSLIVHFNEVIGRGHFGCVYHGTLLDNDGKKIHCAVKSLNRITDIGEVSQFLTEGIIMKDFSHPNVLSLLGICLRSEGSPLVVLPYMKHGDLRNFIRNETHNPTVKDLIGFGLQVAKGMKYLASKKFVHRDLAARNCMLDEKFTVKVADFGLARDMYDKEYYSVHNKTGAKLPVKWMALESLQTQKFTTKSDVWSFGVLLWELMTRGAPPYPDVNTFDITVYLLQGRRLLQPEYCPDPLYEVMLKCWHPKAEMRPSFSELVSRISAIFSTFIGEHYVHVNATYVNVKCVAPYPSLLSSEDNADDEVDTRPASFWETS
# Sequence of Epidermal growth factor receptor (Homo sapiens) (P00533 whole entry): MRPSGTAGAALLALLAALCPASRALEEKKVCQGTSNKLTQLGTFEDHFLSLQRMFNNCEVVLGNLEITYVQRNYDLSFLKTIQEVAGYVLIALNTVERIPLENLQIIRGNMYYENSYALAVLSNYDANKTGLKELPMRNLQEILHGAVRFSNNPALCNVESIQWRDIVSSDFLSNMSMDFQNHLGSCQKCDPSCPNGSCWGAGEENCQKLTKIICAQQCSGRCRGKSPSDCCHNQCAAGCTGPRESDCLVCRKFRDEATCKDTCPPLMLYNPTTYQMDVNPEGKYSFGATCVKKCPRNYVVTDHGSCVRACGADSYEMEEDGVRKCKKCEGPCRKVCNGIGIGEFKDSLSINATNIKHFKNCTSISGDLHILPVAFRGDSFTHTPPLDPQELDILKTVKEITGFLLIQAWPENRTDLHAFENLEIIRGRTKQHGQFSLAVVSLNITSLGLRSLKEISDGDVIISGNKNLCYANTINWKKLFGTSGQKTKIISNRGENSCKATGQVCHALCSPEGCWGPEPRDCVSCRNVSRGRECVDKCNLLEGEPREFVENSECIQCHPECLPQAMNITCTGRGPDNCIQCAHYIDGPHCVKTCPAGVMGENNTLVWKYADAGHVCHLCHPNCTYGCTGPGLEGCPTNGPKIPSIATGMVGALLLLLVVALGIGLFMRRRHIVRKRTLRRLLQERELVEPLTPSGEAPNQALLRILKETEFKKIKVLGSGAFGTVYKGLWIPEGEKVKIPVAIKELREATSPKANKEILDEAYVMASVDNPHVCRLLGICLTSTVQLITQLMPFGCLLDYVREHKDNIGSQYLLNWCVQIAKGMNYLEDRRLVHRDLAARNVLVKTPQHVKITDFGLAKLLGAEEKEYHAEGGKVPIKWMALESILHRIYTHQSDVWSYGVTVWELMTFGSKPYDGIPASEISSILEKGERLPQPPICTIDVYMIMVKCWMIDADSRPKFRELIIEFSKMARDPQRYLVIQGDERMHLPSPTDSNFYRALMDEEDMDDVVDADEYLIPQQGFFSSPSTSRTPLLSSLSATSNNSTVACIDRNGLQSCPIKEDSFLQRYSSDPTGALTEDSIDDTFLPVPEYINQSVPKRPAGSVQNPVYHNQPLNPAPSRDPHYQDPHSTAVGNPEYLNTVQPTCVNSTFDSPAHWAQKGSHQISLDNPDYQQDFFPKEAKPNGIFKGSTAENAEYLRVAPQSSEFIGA
# Sequence of Signal transducer and activator of transcription 3 (Homo sapiens) (P40763 whole entry): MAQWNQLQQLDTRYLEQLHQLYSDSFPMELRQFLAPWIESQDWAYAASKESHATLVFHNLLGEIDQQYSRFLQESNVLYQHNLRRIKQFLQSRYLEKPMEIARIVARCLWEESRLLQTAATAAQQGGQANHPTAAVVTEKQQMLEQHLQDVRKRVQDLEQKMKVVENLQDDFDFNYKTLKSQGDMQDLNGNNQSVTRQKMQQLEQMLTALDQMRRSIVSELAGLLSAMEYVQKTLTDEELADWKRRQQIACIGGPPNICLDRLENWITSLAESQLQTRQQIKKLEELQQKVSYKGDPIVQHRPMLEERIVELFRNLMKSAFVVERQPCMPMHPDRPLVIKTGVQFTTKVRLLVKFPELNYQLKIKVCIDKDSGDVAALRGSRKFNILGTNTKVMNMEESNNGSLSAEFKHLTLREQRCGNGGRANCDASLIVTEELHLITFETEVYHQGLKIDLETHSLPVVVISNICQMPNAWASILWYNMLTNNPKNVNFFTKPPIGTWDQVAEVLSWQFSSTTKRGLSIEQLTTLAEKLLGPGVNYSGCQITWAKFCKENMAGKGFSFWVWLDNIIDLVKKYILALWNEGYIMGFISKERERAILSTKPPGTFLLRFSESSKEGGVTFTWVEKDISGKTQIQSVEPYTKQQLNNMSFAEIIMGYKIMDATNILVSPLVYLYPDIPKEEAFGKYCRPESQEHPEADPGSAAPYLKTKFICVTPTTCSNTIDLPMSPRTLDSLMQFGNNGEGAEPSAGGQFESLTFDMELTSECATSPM
structure (smiles),measurement,setting,value
C=C(C)[C@@]12O[C@@]3(/C=C/C=C/CCCCC)O[C@@H]1[C@@H]1[C@@H]4O[C@]4(CO)[C@@H](O)[C@]4(O)C(=O)C(C)=C[C@H]4[C@@]1(O3)[C@H](C)[C@H]2OC(C)=O [YUANHUADINE],IC50,A549 [1],0.012 µM
same,IC50,SK-MES-1,< 1 pM
same,IC50,[2],5.6 µM
same,IC50,NCI-H358,9.1 µM
same,IC50,NCI-H292,< 1 pM
same,IC50,T47D,12.7 µM
same,growth inhibition (GI),A549 [3],Active
same,Activity,A549 [4],Active
same,Activity,A549 [5],2%
same,Activity,A549 [6],67%
same,Activity,A549 [7],27.5%
same,Activity,A549 [8],7.5%
same,Activity,A549 [9],62.2%
same,Activity,A549 [10],15.6%
same,Activity,A549 [11],Active
same,Activity,A549 [12],Active
same,Activity,A549 [13],Active
same,Activity,A549 [14],Active
same,Activity,A549 [15],Active
same,inhibition,A549 [16],Active
same,inhibition,[17],Dose-dependent effect
same,inhibition,[18],Active
same,inhibition,[19],Active
same,inhibition,[20],Active
same,inhibition,[21],Active
same,inhibition,[22],Active
same,Activity,Mus musculus,Non-toxic

# Source: ChEMBL document CHEMBL1909581, “Growth inhibition of human lung cancer cells via down-regulation of epidermal growth factor receptor signaling by yuanhuadine, a daphnane diterpene from Daphne genkwa” (J Nat Prod, 2011)
